Measured values as given in ChEMBL document CHEMBL5661976 (Cancer Res, 2007).
The source made the active and inactive calls. The rule behind the calls is not given here.

How the values were obtained:
BaF3 [1] = assay: cells; assay type: functional, cell-based; conditions: Mus musculus, BaF3, 72 h
[2] = target: Receptor tyrosine-protein kinase erbB-2 (Mus musculus, UniProt P70424); assay: Inhibition of ERBB2 expressed in mouse NIH3T3 cells; assay type: cell-based
[3] = Inhibition of recombinant Bir Kinase (unknown origin); parameters: species or system Homo sapiens
HCC827 [4] = conditions: Homo sapiens, dose 1-10000 nmol/L, time 12.0 hrs
[5] = target: Ribosomal protein S6 kinase alpha-5 (Homo sapiens, UniProt O75582); assay: Inhibition of recombinant MSK1 (unknown origin)
Chain of Ribosomal protein S6 kinase alpha-5 (O75582 whole entry): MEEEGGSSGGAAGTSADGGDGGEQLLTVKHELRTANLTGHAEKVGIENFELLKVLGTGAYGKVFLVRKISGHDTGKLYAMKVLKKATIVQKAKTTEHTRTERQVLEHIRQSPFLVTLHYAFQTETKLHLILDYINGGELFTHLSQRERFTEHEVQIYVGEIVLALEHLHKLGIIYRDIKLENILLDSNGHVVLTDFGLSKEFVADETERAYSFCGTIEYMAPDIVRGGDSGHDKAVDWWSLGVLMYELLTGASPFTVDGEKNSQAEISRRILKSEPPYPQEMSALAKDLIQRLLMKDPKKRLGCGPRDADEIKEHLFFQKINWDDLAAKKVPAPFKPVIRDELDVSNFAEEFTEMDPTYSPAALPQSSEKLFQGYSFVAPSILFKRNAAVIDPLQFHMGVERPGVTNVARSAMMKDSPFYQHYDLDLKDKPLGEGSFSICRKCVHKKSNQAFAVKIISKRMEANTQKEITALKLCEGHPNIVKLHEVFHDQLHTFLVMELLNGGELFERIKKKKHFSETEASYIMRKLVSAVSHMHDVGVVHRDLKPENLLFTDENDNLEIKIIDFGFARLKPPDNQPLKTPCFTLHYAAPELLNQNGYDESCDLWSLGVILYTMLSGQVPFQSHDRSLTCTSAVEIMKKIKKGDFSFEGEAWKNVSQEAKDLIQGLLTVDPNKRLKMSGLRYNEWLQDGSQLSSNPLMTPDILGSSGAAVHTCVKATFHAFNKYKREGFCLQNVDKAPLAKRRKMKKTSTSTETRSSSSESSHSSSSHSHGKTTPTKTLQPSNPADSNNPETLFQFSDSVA

Casein kinase 2 = Casein kinase 2 (Homo sapiens, UniProt P67870+P68400+P19784+Q8NEV1); assay: Inhibition of recombinant CK2 (unknown origin); assay type: protein assay
[6] = target: MAP kinase-activated protein kinase 2 (Homo sapiens, UniProt P49137); assay: Inhibition of recombinant MAPKAP-K2 (unknown origin)
Wee1-like protein kinase = Wee1-like protein kinase (Homo sapiens, UniProt P30291); assay: Inhibition of recombinant Wee1 (unknown origin)
Chain of Wee1-like protein kinase (P30291 whole entry): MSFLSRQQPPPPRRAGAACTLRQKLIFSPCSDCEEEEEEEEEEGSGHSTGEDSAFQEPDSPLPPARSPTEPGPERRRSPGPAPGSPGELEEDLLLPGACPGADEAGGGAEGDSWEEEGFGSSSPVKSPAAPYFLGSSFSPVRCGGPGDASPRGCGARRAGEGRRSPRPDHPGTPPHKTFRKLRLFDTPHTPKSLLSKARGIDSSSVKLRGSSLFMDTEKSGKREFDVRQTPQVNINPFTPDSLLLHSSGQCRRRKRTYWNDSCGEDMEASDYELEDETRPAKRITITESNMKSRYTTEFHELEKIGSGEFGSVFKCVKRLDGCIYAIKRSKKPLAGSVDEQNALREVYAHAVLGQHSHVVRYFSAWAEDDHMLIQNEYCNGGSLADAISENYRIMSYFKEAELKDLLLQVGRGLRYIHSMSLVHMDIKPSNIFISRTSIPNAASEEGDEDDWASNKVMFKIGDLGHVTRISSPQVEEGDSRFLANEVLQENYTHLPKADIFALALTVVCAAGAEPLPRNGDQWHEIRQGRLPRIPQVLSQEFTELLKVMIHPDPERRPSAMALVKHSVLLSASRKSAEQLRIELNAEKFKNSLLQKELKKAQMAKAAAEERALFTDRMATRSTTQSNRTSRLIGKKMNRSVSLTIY

[7] = target: Mitogen-activated protein kinase 12 (Homo sapiens, UniProt P53778); assay: Inhibition of recombinant SAPK3/p38gamma (unknown origin)
Chain of Mitogen-activated protein kinase 12 (P53778 whole entry): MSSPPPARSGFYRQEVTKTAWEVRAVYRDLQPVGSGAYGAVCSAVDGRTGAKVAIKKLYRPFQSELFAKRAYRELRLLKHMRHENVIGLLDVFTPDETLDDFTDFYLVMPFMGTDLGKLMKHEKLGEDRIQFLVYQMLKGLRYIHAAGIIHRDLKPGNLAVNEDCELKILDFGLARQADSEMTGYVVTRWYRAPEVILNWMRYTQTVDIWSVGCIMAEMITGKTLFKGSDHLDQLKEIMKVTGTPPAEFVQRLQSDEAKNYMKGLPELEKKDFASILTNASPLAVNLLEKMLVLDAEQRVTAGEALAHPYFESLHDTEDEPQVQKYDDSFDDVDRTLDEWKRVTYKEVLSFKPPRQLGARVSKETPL

[8] = target: Tyrosine-protein kinase CSK (Homo sapiens, UniProt P41240); assay: Inhibition of recombinant CSK (unknown origin)
Chain of Tyrosine-protein kinase CSK (P41240 whole entry): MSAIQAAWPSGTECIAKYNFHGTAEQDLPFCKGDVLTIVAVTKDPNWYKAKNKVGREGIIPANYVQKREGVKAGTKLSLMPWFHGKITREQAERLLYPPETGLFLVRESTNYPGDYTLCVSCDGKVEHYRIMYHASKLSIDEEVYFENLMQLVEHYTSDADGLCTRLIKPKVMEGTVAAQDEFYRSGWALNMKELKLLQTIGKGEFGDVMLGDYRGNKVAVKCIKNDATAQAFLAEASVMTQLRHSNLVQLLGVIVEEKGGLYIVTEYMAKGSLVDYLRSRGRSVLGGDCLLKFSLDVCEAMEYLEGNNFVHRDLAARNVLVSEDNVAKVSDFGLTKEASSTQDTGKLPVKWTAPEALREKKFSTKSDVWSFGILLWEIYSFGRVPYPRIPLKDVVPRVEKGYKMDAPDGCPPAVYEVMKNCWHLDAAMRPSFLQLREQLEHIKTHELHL

cells [9] = assay type: functional, cell-based; conditions: Homo sapiens, NCI-H3255GR, 72 h
NCI-H3255 [10] = assay: cells; assay type: functional, cell-based; conditions: Homo sapiens, NCI-H3255, 72 h
BaF3 [11] = assay: cells; assay type: functional, cell-based; conditions: Mus musculus, BaF3, 72 h; remark: listed apart in the source
BaF3 [12] = assay: cells; assay type: functional, cell-based; conditions: Mus musculus, BaF3, 72 h; remark: listed apart in the source
HCC827 [13] = assay: cells; assay type: functional, cell-based; conditions: Homo sapiens, HCC827, 72 h
H322 = assay: cells; assay type: functional, cell-based; conditions: Homo sapiens, NCI-H322, 72 h
[14] = target: Tyrosine-protein kinase Fes/Fps (Homo sapiens, UniProt P07332); assay: Inhibition of recombinant FES (unknown origin)
HCC827 [15] = assay: cells; assay type: functional, cell-based; conditions: Homo sapiens, HCC827, 72 h; remark: listed apart in the source
BaF3 [16] = assay: cells; assay type: functional, cell-based; conditions: Mus musculus, BaF3, 72 h; remark: listed apart in the source
HCC827 [17] = assay: Antitumor activity against human HCC827 cells expressing EGFR Del/T790M mutant xenografted in nude mouse assessed as inhibition of tumor growth at 10 mg/kg/day, po administered for 95 days and measured thrice weekly; assay type: functional, organism-based; conditions: time 95.0 day
In short: (§1)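 Nu/nu mice under 2% isoflurane/oxygen inoculated s.c. in lower-right flank with 5 × 10^6 HCC827-GFP or HCC827-Del/T790M cells in 0.2 mL PBS; randomized at mean tumor 400 to 500 mm3. Daily oral gavage 10 mg/kg/d; caliper volume = length × width² × 0.52; body weight monitored daily; ended when control tumors reached 2000 mm3.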

[18] = target: Ribosomal protein S6 kinase alpha-1 (Homo sapiens, UniProt Q15418); assay: Inhibition of recombinant MAPKAP-K1a (unknown origin)
Chain of Ribosomal protein S6 kinase alpha-1 (Q15418 whole entry): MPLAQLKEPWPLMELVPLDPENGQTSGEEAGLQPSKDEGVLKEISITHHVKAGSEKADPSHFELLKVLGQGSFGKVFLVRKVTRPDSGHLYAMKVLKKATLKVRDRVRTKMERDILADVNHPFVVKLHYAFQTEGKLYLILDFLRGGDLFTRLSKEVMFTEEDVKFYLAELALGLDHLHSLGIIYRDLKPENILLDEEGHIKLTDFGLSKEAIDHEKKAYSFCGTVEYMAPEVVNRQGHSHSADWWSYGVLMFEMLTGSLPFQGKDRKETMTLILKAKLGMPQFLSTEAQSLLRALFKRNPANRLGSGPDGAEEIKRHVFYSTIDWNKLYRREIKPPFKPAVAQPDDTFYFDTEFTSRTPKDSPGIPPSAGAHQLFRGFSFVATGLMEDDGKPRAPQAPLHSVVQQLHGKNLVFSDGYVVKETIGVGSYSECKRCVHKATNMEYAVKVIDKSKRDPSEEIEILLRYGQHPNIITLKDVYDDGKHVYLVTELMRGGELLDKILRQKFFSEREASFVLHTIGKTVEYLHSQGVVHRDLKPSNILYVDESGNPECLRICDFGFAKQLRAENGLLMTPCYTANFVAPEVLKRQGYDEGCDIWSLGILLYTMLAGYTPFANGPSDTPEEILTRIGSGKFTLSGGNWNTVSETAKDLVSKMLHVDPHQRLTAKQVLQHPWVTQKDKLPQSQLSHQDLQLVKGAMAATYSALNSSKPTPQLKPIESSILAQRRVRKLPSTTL

[19] = target: Insulin-like growth factor 1 receptor (Homo sapiens, UniProt P08069); assay: Inhibition of recombinant IGF1R (unknown origin)
NCI-H3255 [20] = assay: Induction of apoptosis in human NCI-H3255 cells assessed as increase in cleavage of PARP at 1 micromol/L incubated for 72 hrs by Western blotting analysis; assay type: functional, cell-based; conditions: dose 1.0 µmol/L
BaF3 [21] = assay: cells; assay type: functional, cell-based; conditions: Mus musculus, BaF3, 72 h; remark: listed apart in the source
A549 = assay: cells; assay type: functional, cell-based; conditions: Homo sapiens, A549, 72 h
HCC4006 = assay: cells; assay type: functional, cell-based; conditions: Homo sapiens, HCC4006, 72 h
[22] = target: Serine/threonine-protein kinase Nek2 (Homo sapiens, UniProt P51955); assay: Inhibition of recombinant NEK2a (unknown origin)
NIH3T3 [23] = conditions: Mus musculus, dose 1-10000 nmol/L, time 6.25 hrs
[24] = target: Serine/threonine-protein kinase Nek6 (Homo sapiens, UniProt Q9HC98); assay: Inhibition of recombinant NEK6 (unknown origin)
Chain of Serine/threonine-protein kinase Nek6 (Q9HC98 whole entry): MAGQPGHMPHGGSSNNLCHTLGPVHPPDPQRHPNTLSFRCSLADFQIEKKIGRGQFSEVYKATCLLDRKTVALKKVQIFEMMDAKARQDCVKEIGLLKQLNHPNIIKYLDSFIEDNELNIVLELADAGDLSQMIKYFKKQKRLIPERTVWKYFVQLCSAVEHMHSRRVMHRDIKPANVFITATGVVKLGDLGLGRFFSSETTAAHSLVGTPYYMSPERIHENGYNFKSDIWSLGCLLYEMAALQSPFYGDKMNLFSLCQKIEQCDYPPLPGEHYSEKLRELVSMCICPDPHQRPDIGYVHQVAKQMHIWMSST

[25] = target: MAP kinase-activated protein kinase 5 (Homo sapiens, UniProt Q8IW41); assay: Inhibition of recombinant PRAK (unknown origin)
[26] = target: Protein kinase C alpha type (Homo sapiens, UniProt P17252); assay: Inhibition of recombinant PKCa (unknown origin)
[27] = target: Dual specificity mitogen-activated protein kinase kinase 1 (Homo sapiens, UniProt Q02750); assay: Inhibition of recombinant MEK1 (unknown origin)
Chain of Dual specificity mitogen-activated protein kinase kinase 1 (Q02750 whole entry): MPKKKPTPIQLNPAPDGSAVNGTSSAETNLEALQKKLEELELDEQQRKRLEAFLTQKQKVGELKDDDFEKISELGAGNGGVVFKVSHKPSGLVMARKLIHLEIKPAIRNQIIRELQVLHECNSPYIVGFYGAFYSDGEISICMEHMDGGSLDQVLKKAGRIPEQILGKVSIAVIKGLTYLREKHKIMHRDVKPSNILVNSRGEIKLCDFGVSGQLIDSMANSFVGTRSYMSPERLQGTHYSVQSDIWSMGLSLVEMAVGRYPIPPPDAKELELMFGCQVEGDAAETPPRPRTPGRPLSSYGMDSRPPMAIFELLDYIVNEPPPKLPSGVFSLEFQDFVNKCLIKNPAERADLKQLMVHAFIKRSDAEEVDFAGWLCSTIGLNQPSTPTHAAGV

NIH3T3 [28] = assay: Inhibition of ERBB2 Ins774YVMA mutant (unknown origin) expressed in mouse NIH3T3 cells assessed as inhibition of ERBB2 phosphorylation at 100 to 10000 nmol/L incubated for 6 hrs by Western blotting analysis; assay type: cell-based; conditions: dose 100-10000 nmol/L
HCC827 [29] = assay: Antitumor activity against human HCC827 cells expressing GFP xenografted in nude mouse assessed as inhibition of tumor growth at 10 mg/kg/day, po and measured thrice weekly; assay type: functional, organism-based
In short: as §1

NCI-H3255 [30] = assay: cells; assay type: functional, cell-based; conditions: Homo sapiens, NCI-H3255, 72 h; remark: listed apart in the source
BaF3 [31] = assay: cells; assay type: functional, cell-based; conditions: Mus musculus, BaF3, 72 h; remark: listed apart in the source
NIH3T3 [32] = conditions: Mus musculus, dose 1-10000 nmol/L, time 6.25 hrs; remark: listed apart in the source
NCI-H3255 [33] = assay: cells; assay type: functional, cell-based; conditions: Homo sapiens, NCI-H3255, 72 h; remark: listed apart in the source
cells [34] = assay type: functional, cell-based; conditions: Homo sapiens, NCI-H820, 72 h
BaF3 [35] = assay: cells; assay type: functional, cell-based; conditions: Mus musculus, BaF3, 72 h; remark: listed apart in the source

Chain of Receptor tyrosine-protein kinase erbB-2 (P70424 whole entry): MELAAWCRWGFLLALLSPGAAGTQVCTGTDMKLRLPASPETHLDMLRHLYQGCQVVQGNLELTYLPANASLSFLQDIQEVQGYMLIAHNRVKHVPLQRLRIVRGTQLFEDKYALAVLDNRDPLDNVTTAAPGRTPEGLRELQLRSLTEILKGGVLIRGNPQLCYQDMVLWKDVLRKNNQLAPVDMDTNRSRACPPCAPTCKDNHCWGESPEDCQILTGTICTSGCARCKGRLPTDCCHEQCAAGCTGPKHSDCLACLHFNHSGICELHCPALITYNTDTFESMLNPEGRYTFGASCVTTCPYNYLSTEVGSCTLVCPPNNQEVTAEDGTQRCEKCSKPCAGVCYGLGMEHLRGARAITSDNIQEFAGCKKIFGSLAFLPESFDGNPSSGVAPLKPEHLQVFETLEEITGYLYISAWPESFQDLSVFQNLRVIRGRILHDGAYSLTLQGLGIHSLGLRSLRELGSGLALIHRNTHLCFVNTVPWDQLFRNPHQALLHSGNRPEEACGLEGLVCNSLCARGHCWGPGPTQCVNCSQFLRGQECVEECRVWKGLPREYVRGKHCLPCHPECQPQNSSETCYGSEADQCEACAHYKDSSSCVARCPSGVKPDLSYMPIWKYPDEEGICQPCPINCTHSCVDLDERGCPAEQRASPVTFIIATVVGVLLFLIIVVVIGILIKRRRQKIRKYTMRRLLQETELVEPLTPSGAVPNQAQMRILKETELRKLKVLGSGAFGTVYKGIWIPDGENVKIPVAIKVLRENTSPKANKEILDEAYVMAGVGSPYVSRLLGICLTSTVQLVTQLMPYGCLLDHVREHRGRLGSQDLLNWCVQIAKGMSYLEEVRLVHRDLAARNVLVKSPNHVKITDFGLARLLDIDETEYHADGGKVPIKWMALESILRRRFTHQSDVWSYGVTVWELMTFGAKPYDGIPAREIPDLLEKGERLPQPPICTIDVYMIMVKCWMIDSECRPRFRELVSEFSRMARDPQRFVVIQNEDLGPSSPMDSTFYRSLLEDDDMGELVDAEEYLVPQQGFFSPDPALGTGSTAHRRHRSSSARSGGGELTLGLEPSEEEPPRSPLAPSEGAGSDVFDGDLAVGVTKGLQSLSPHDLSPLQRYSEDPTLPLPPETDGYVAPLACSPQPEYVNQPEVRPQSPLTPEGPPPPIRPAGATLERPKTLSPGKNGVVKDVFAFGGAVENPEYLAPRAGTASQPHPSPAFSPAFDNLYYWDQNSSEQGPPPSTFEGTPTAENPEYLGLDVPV

COc1cc2ncnc(Nc3ccc(F)c(Cl)c3)c2cc1NC(=O)/C=C/CN1CCCCC1 [DACOMITINIB ANHYDROUS]
IC50 (BaF3 [1]): 2 nM | IC50 [2]: 41 nM | IC50 [3]: > 40000 nM | inhibition (HCC827 [4]): Active | IC50 [5]: > 10000 nM | IC50 (Casein kinase 2): > 10000 nM | IC50 [6]: > 10000 nM | IC50 (Wee1-like protein kinase): > 10000 nM | IC50 [7]: > 10000 nM | IC50 [8]: > 10000 nM | IC50 (cells [9]): 119 nM | IC50 (NCI-H3255 [10]): 7 nM | IC50 (BaF3 [11]): 1.6 nM | IC50 (BaF3 [12]): 330 nM | IC50 (HCC827 [13]): 61 nM | IC50 (H322): > 10000 nM | IC50 [14]: > 40000 nM | IC50 (HCC827 [15]): 2 nM | IC50 (BaF3 [16]): 1.9 nM | Activity (HCC827 [17]): Active | IC50 [18]: > 10000 nM | IC50 [19]: > 40000 nM | Activity (NCI-H3255 [20]): Active | IC50 (BaF3 [21]): 140 nM | IC50 (A549): > 10000 nM | IC50 (HCC4006): 4 nM | IC50 [22]: > 10000 nM | inhibition (NIH3T3 [23]): Active | IC50 [24]: > 10000 nM | IC50 [25]: > 10000 nM | IC50 [26]: > 10000 nM | IC50 [27]: > 40000 nM | inhibition (NIH3T3 [28]): Active | Activity (HCC827 [29]): Active | IC50 (NCI-H3255 [30]): 137 nM | IC50 (BaF3 [31]): 270 nM | inhibition (NIH3T3 [32]): Active | IC50 (NCI-H3255 [33]): 1570 nM | IC50 (cells [34]): 930 nM | IC50 (BaF3 [35]): < 1 nM
